# Experimental data pooled from the literature.
# CTSV: Cathepsin L2 (CTSV, Homo sapiens, UniProt O60911)
# PKN1: Serine/threonine-protein kinase N1 (PKN1, Homo sapiens, UniProt Q16512)
# NUAK2: NUAK family SNF1-like kinase 2 (NUAK2, Homo sapiens, UniProt Q9H093)
SMILES,target,assay,conditions,quantity,result
N=C(N)c1ccc2cc(OC(=O)c3ccc(N=C(N)N)cc3)ccc2c1,CTSV,"enzyme activity, inhibitor",10 µM,inhibition,27%
Nc1ncc(-c2nc(N3CCOCC3)nc(N3CCOCC3)n2)c(C(F)F)n1,"Ribosomal protein S6 kinase alpha-6, N-terminal kinase domain (RPS6KA6, Homo sapiens, UniProt Q9UK32)","binding, competition with immobilised ligand",10 µM,remaining binding,48%
CC(=O)c1c(O)c(C)c(O)c(Cc2c(O)c3c(c(C(=O)/C=C/c4ccccc4)c2O)OC(C)(C)C=C3)c1O,PKN1,"enzyme activity, inhibitor",1 µM,activity vs control,84%
Cc1nn(C)cc1-c1nc2c(N3CCN(Cc4ccc(Cl)cc4)CC3)c(Cl)cnc2[nH]1,NUAK2,"binding, competition with immobilised ligand",1 µM,remaining binding,32%
CC(C)C[C@H](NC(=O)[C@H]1O[C@@H]1C(=O)O)C(=O)NCCCCN=C(N)N,CTSV,"enzyme activity, inhibitor",50 nM,inhibition,57%
COC[C@H]1OC(=O)c2coc3c2[C@@]1(C)C1=C(C3=O)[C@@H]2CCC(=O)[C@@]2(C)C[C@H]1OC(C)=O,PKN1,"enzyme activity, inhibitor",1 µM,activity vs control,111%
CN(C)C(=O)COC(=O)Cc1ccc(OC(=O)c2ccc(NC(=N)N)cc2)cc1,"Matrix metalloproteinase-9 (MMP9, Homo sapiens, UniProt P14780, Q279R)","enzyme activity, inhibitor",10 µM,inhibition,8%
O=c1[nH]c2ccccc2n1C1CCN(Cc2ccc(-c3nc4cc5nc[nH]c5cc4nc3-c3ccccc3)cc2)CC1,PKN1,"enzyme activity, inhibitor",1 µM,activity vs control,77%
COc1ncccc1-c1cnn2ccc(N3CCN(C(=O)OC(C)C)CC3)nc12,NUAK2,"binding, competition with immobilised ligand",1 µM,remaining binding,100%
